Assay results of several laboratories.
Each line is one published result; the experiments were not run side by side.

O=C1CC[C@H](N2Cc3cc(N4CCN(CC5CCN(c6ccc([C@@H]7c8ccc(O)cc8CC[C@@H]7c7ccccc7)cc6)CC5)CC4)ccc3C2=O)C(=O)N1 — hepatocyte CLint (metabolic stability; Sprague-Dawley rat, hepatocytes; 1 µM): 8.4 µL/min/10⁶ cells
COCCc1ccc(OCC(O)CNC(C)C)cc1 (stereo not drawn) — hepatocyte CLint (metabolic stability; Sprague-Dawley rat, hepatocytes; 0.5 µM, pH 7.4): 35 µL/min/10⁶ cells
CCOc1ccc2ccc(=O)oc2c1 — hepatocyte CLint (metabolic stability; male Sprague-Dawley rat, hepatocytes; 1 µM): 52.8 µL/min/10⁶ cells
Cc1c(N(C)C)ccc2cc(C(=O)NS(=O)(=O)c3ccccc3-c3ccccc3)oc12 — logD (pH 7.5): 2.1
CC(/C=C/C=C(\C)C(=O)O)=C\C=C\C=C(C)\C=C\C=C(/C)C(=O)O — logD (shake flask; PBS; 2 h, pH 7.4): 0.7
O=C(O)Cc1ccccc1Nc1c(Cl)cccc1Cl — hepatocyte CLint (metabolic stability; Sprague-Dawley rat, hepatocytes; 0.5 µM, pH 7.4): 66 µL/min/10⁶ cells
C[C@H]1Oc2cc(cnc2N)-c2c(nn(C)c2C#N)CN(C)C(=O)c2ccc(F)cc21 — fraction unbound (bovine, serum): 0.98
C=C(F)C(=O)N1CCN(c2nc(OC[C@@H]3CCCN3C)nc3c2CCN(c2cccc4cccc(Cl)c24)C3)C[C@@H]1CC#N — logD (potentiometric; pH 7.4): 3.6
COc1cc2nc3n(c(=O)c2cc1Cl)CC[C@@H]1[C@@H]3CCCN1CC1COC1 — logD (shake flask; aqueous buffer; 1 h, pH 7.4): 2.3
Cc1ccc(Cn2cc(C(=O)NN)c(=O)c3cc(Oc4ccccc4)ccc32)cc1 — logD (shake flask; PBS; 2 h, pH 7.4): 2
CCn1cc(C)c2c([C@H](N)c3ccc(C(F)(F)F)nc3)n(C)nc2c1=O — hepatocyte CLint (metabolic stability; male Sprague-Dawley rat, hepatocytes; 0.5 µM, pH 7.4): 1.9 µL/min/10⁶ cells
O=c1ccc2ccc(O)cc2o1 — scaled CLint (metabolic stability; rat, liver microsomes): 1030 mL/min/kg
Cc1c(C(=O)O)ccc2c3n(nc12)[C@@H]1[C@H](C3)N(CC2CC2)[C@@]2(C(=O)Nc3cc(Cl)ccc32)[C@H]1c1cccc(Cl)c1F — fraction unbound (bovine, serum): 0.045
CCn1ccc2c([C@](O)(c3cnc(C(F)(F)F)c(Cl)c3)C3CC3)n(C)nc2c1=O — hepatocyte CLint (metabolic stability; male Sprague-Dawley rat, hepatocytes; 0.5 µM, pH 7.4): 3.3 µL/min/10⁶ cells
O=c1ccc2ccc(O)cc2o1 — hepatocyte CLint (metabolic stability; Sprague-Dawley rat, hepatocytes; 1 µM): 61 µL/min/10⁶ cells
